The values that follow come from ChEMBL document CHEMBL1629527, “In vitro antifungal activities of bis(alkylpyridinium)alkane compounds against pathogenic yeasts and molds” (Antimicrob Agents Chemother, 2010).

Common to all, as to format: functional
Test [1] can be described thus: Antifungal activity against Paecilomyces lilacinus 05-200601 after 24 to 72 hrs by broth microdilution method. The settings on record: Purpureocillium lilacinum. In short, it runs like this: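 Mold isolates subcultured on potato dextrose agar, then tested by CLSI M38-A2 broth microdilution in RPMI 1640 (L-glutamine, no bicarbonate) buffered to pH 7.0 with 0.165 M MOPS. Compounds were dissolved in water and tested at a final 0.175–87.5 μM. Plates were incubated at 35°C. MIC was read visually as the lowest concentration giving 100% inhibition versus the growth control. Each isolate was run in duplicate in two independent experiments.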

Test [2] concerns Candida parapsilosis. Description: Antifungal activity against Candida parapsilosis ATCC 22019 after 48 to 72 hrs. The conditions noted are these: Lodderomyces parapsilosis. In short, it runs like this: (§1)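 MFC: after the MIC read, 30-μl aliquots from each well without visible growth were plated onto Sabouraud dextrose agar and incubated at 35°C. Reading was at 48–72 h for yeasts and up to 7 days for molds. MFC was the lowest concentration with no colonies.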

The test system of test [3] is Candida albicans. Description: Antifungal activity against Candida albicans after 24 to 72 hrs by broth microdilution method. The method in brief:
(§2)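 CLSI M27-A3 broth microdilution for yeasts in RPMI 1640 with L-glutamine and no bicarbonate, buffered with 0.165 M MOPS to pH 7.0. Compounds were dissolved in water and tested at 0.175–87.5 μM final, 35°C. MIC was read visually at 24–72 h as 100% inhibition versus growth control. For MFC, 30 μl from clear wells went onto SDA at 35°C for 48–72 h, reading the lowest concentration without colonies. Duplicates, two independent runs.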

The test system of another test is Candida tropicalis. Briefly: Antifungal activity against Candida tropicalis 04-202361 after 48 to 72 hrs. The method in brief: as §2
The test system of test [4] is Meyerozyma guilliermondii. Briefly: Antifungal activity against Candida guilliermondii after 24 to 72 hrs by broth microdilution method. The method in brief:
(§3)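 Broth microdilution MIC per CLSI M27-A3 (yeasts) or M38-A2 (molds). RPMI 1640 with L-glutamine, without bicarbonate, buffered to pH 7.0 with 0.165 M MOPS. Final test range for the compounds was 0.175–87.5 μM. Incubation at 35°C with visual reading at 24–72 h. MIC was the lowest concentration giving 100% inhibition versus the growth control (azoles 50% or 100%, by organism). Each isolate was run in duplicate in two independent experiments.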

The subject of another test is Rhizopus arrhizus. Description: Antifungal activity against Rhizopus oryzae 05-203111 after 48 to 72 hrs. In short, it runs like this:
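After the broth microdilution MIC read, suspension from every well without visible growth was plated onto Sabouraud dextrose agar and incubated at 35°C, up to 7 days for molds. MFC was taken as the lowest drug concentration with no colonies.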

A short description of test [5]: Antifungal activity against Exophiala jeanselmei 03-200268 after 24 to 72 hrs by broth microdilution method. In short, it runs like this:
as §3

Test [6] relates to Pichia kudriavzevii. Description: Antifungal activity against Candida krusei ATCC 9258 after 24 to 72 hrs by broth microdilution method. The method in brief: as §3
Test [7] concerns Candida albicans. Briefly: Antifungal activity against Candida albicans ATCC 10231 after 48 to 72 hrs. In short, it runs like this: as §1
The test system of test [8] is Candida parapsilosis. Briefly: Antifungal activity against Candida parapsilosis ATCC 22019 after 24 to 72 hrs by broth microdilution method. The settings on record: Lodderomyces parapsilosis. In short, it runs like this: as §3
In test [9] the test system is Pichia kudriavzevii. Briefly: Antifungal activity against Candida krusei ATCC 6258 after 48 to 72 hrs. In short, it runs like this: as §1
The test system of test [10] is Candida albicans. Description: Antifungal activity against Candida albicans ATCC 90028 after 48 to 72 hrs. In short, it runs like this:
as §1

For test [11], the system named is Aspergillus fumigatus. Briefly: Antifungal activity against Aspergillus fumigatus 05-203114 after 24 to 72 hrs by broth microdilution method. In short, it runs like this: as §3
Test [12] concerns Candida albicans. Briefly: Antifungal activity against Candida albicans ATCC 90028 after 24 to 72 hrs by broth microdilution method. The method in brief: as §3
Test [13] has as its system Cryptococcus neoformans. Briefly: Antifungal activity against Cryptococcus neoformans ATCC 90112 after 24 to 72 hrs by broth microdilution method. The method in brief: as §3
Test [14] relates to Cryptococcus neoformans. Description: Antifungal activity against Cryptococcus neoformans 05-202523 after 24 to 72 hrs by broth microdilution method. The method in brief:
as §3

Another test deals with Nakaseomyces glabratus. Description: Antifungal activity against Candida glabrata 04-202345 after 48 to 72 hrs. In short, it runs like this: as §1
Test [15] relates to Candida parapsilosis. Briefly: Antifungal activity against Candida parapsilosis 04-202398 after 48 to 72 hrs. The settings on record: Lodderomyces parapsilosis. The method in brief: as §2
For the next test, the system named is Exophiala spinifera. Description: Antifungal activity against Exophiala spinifera 03-200803 after 48 to 72 hrs. The method in brief: (§4)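 CLSI M38-A2 broth microdilution for molds in RPMI 1640 with L-glutamine and no bicarbonate, buffered with 0.165 M MOPS to pH 7.0. Compounds were dissolved in water and tested at 0.175–87.5 μM final, 35°C, up to 7 days. MIC was read visually as 100% inhibition versus growth control. For MFC, clear wells were plated on SDA and the lowest concentration with no colonies taken. Each isolate was run in duplicate, two independent experiments.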

Test [16] deals with Aspergillus fumigatus. Briefly: Antifungal activity against Aspergillus fumigatus ATCC 204305 after 48 to 72 hrs. The method in brief:
as §4

The test system of the next test is Aspergillus flavus. Briefly: Antifungal activity against Aspergillus flavus 05-203758 after 48 to 72 hrs. The method in brief:
as §4

A further test concerns Lomentospora prolificans. Briefly: Antifungal activity against Scedosporium prolificans 05-203060 after 48 to 72 hrs. The method in brief:
as §4

The test system of test [17] is Cunninghamella bertholletiae. Description: Antifungal activity against Cunninghamella bertholletiae 99-12187 after 48 to 72 hrs. The settings on record: in the assay text read “for up to 7 days” for “after 48 to 72 hrs”. The method in brief:
as §1

For test [18], the system named is Aspergillus fumigatus. Briefly: Antifungal activity against Aspergillus fumigatus 05-203114 after 48 to 72 hrs. In short, it runs like this:
as §4

A short description of test [19]: Antifungal activity against Exophiala jeanselmei 03-200268 after 48 to 72 hrs. In short, it runs like this:
as §4

Another test deals with Aspergillus terreus. Briefly: Antifungal activity against Aspergillus terreus 05-202844 after 48 to 72 hrs. In short, it runs like this:
as §1

The subject of test [20] is Pichia kudriavzevii. Description: Antifungal activity against Candida krusei […] after 48 to 72 hrs. The method in brief:
as §1

Take `C=CCCCc1cc[n+](CCCCCCCCCCCC[n+]2ccc(CCCC=C)cc2)cc1.[Cl-].[Cl-]`: the MIC in [1] was > 47.3 µg/mL; against Candida albicans [3], 1.28 µg/mL; in test [4], 1.69 µg/mL; in test [5], 5.9 µg/mL; against Pichia kudriavzevii [6], 11.8 µg/mL; in the test with Candida parapsilosis [8], 1.48 µg/mL. The MIC is > 47.3 µg/mL in the test with Aspergillus fumigatus [11], 1.48 µg/mL against Candida albicans [12], 11.8 µg/mL against Cryptococcus neoformans [13] and 11.8 µg/mL in the test with Cryptococcus neoformans [14]. The MFC against Candida parapsilosis [2] was 2.96 µg/mL; in the test on Candida tropicalis it was 5.9 µg/mL; against Rhizopus arrhizus, 23.7 µg/mL; against Candida albicans [7], 5.9 µg/mL; with Pichia kudriavzevii [9], 11.8 µg/mL; in the test on Candida albicans [10] it was 2.96 µg/mL. This molecule showed an MFC with Nakaseomyces glabratus of 3 µg/mL. The MIC50 (against Candida albicans [3]; in test [4]) was 1.47 µg/mL each time. Also, the MIC90 (with Candida albicans [3]; in [4]) was 1.47 µg/mL in each case.

Take `CCCCCc1cc[n+](CCCCCCCCCCCC[n+]2ccc(CCCCC)c(C)c2)cc1C.[Cl-].[Cl-]`: the MIC was > 50.7 µg/mL in test [1]; 1.36 µg/mL in the test with Candida albicans [3]; 0.903 µg/mL in test [4]; 1.58 µg/mL in test [5]; 0.79 µg/mL with Candida parapsilosis [8]; 25.3 µg/mL against Aspergillus fumigatus [11]. For the same molecule, the MIC in the test with Candida albicans [12] was 1.58 µg/mL; with Cryptococcus neoformans [13] it was 0.79 µg/mL; against Cryptococcus neoformans [14], 12.7 µg/mL. Further, the MIC50 in the test on Candida albicans [3] is 1.56 µg/mL; in test [4], 0.79 µg/mL. Moreover, the MIC90 (against Candida albicans [3]; in test [4]) was 1.56 µg/mL throughout. The MFC against Candida tropicalis stood at 1.58 µg/mL; with Candida parapsilosis [15], 50.7 µg/mL; with Exophiala spinifera it was 1.58 µg/mL; with Rhizopus arrhizus it was 6.3 µg/mL; in the test with Aspergillus fumigatus [16], 50.7 µg/mL; in the test with Aspergillus flavus, 50.7 µg/mL. Moreover, the MFC in the test on Lomentospora prolificans came out at 6.83 µg/mL; against Nakaseomyces glabratus, 3.2 µg/mL.

For `CCCCCCc1cc[n+](CCCCCCCCCCCC[n+]2ccc(CCCCCC)cc2)cc1.[Cl-].[Cl-]`, the MFC came to 25.3 µg/mL in test [17], 50.7 µg/mL against Candida parapsilosis [15], 50.7 µg/mL against Aspergillus fumigatus [16] and 50.7 µg/mL against Aspergillus fumigatus [18]. In addition, the MIC in test [1] is 50.7 µg/mL; against Candida albicans [3], 1.56 µg/mL; in [4] it was 0.789 µg/mL; in [5] it was 0.79 µg/mL; with Candida parapsilosis [8], 0.79 µg/mL; in the test on Aspergillus fumigatus [11] it was 12.7 µg/mL. Also, the MIC in the test on Candida albicans [12] amounted to 0.79 µg/mL; against Cryptococcus neoformans [13] it was 0.79 µg/mL; in the test with Cryptococcus neoformans [14], 6.3 µg/mL. Besides, the MIC50 in the test with Candida albicans [3] came out at 1.56 µg/mL; in [4], 0.79 µg/mL. Moreover, the MIC90 (against Candida albicans [3]; in test [4]) was 1.56 µg/mL each time.

Turning to `CCCCCc1cc[n+](CCCCCCCCCCCC[n+]2ccc(CCCCC)cc2)cc1.[Cl-].[Cl-]`, the MIC in test [1] was > 47.3 µg/mL; in test [4], 0.569 µg/mL; in [5] it was 1.48 µg/mL; against Pichia kudriavzevii [6], 5.9 µg/mL; against Candida parapsilosis [8], 0.74 µg/mL; in the test on Aspergillus fumigatus [11], 47.3 µg/mL. In addition, the figures for the MIC against Candida albicans [12], in the test with Cryptococcus neoformans [13] and with Cryptococcus neoformans [14] were 1.48 µg/mL, 1.48 µg/mL and 47.3 µg/mL, respectively. The MFC against Candida parapsilosis [2] was found to be 1.48 µg/mL; against Rhizopus arrhizus, 5.9 µg/mL; in [19], 2.96 µg/mL; in the test on Pichia kudriavzevii [9], 11.8 µg/mL; in the test on Lomentospora prolificans it was 2.96 µg/mL; against Aspergillus terreus it was 11.8 µg/mL. In the test with Pichia kudriavzevii [20], this molecule showed an MFC of 11.8 µg/mL. Moreover, the MIC50 in the test on Candida albicans [3] was determined as 1.48 µg/mL; in [4] it was 0.38 µg/mL. Further, the MIC90 against Candida albicans [3] came to 1.48 µg/mL; in test [4] it was 0.75 µg/mL.
